For assay [1], the target named is 14-3-3 protein gamma (Homo sapiens) (UniProt P61981). Description: Binding affinity to YWHAG in human NCI-H23 cells at 1 uM by mass spectrometry based pull down assay. Type of assay: cell-based.
Assay [2] deals with Far upstream element-binding protein 1 (Homo sapiens) (UniProt Q96AE4). Description: Binding affinity to FUBP1 in human NCI-H23 cells at 1 uM by mass spectrometry based pull down assay. Type of assay: cell-based.
The target in assay [3] is HCLS1-associated protein X-1 (Homo sapiens) (UniProt O00165). Description: Binding affinity to HAX1 in human NCI-H23 cells at 1 uM by mass spectrometry based pull down assay. Type of assay: cell-based.
Assay [4] concerns the target Translocon-associated protein subunit delta (Homo sapiens) (UniProt P51571). Description: Binding affinity to SSR4 in human NCI-H23 cells at 1 uM by mass spectrometry based pull down assay. Type of assay: cell-based.
Assay [5] addresses Cytoplasmic dynein 1 intermediate chain 2 (Homo sapiens) (UniProt Q13409). Nature of the assay: Binding affinity to DYNC1I2 in human NCI-H23 cells at 1 uM by mass spectrometry based pull down assay. Type of assay: cell-based.
Assay [6] deals with 14-3-3 protein sigma (Homo sapiens) (UniProt P31947). Description: Binding affinity to SFN in human NCI-H23 cells at 1 uM by mass spectrometry based pull down assay. Type of assay: cell-based.
Assay [7] addresses Serine/threonine-protein kinase WNK1 (Homo sapiens) (UniProt Q9H4A3). Nature of the assay: Binding affinity to WNK1 in human NCI-H23 cells at 1 uM by mass spectrometry based pull down assay. Type of assay: cell-based.
Assay [8] deals with E3 ubiquitin-protein ligase HUWE1 (Homo sapiens) (UniProt Q7Z6Z7). Nature of the assay: Binding affinity to HUWE1 in human NCI-H23 cells at 1 uM by mass spectrometry based pull down assay. Type of assay: cell-based.
For assay [9], the target named is Thymidylate kinase (Homo sapiens) (UniProt P23919). Description: Binding affinity to DTYMK in human NCI-H23 cells at 1 uM by mass spectrometry based pull down assay. Type of assay: cell-based.
Assay [10] has as its target Tyrosine-protein phosphatase non-receptor type 1 (Homo sapiens) (UniProt P18031). Nature of the assay: Binding affinity to PTPN1 in human NCI-H23 cells at 1 uM by mass spectrometry based pull down assay. Type of assay: cell-based.
For assay [11], the target named is Actin-related protein 2/3 complex subunit 5 (Homo sapiens) (UniProt O15511). Nature of the assay: Binding affinity to ARPC5 in human NCI-H23 cells at 1 uM by mass spectrometry based pull down assay. Type of assay: cell-based.
The target of assay [12] is TBC1 domain family member 15 (Homo sapiens) (UniProt Q8TC07). Nature of the assay: Binding affinity to TBC1D15 in human NCI-H23 cells at 1 uM by mass spectrometry based pull down assay. Type of assay: cell-based.
In assay [13] the target is Acidic leucine-rich nuclear phosphoprotein 32 family member B (Homo sapiens) (UniProt Q92688). Nature of the assay: Binding affinity to ANP32B in human NCI-H23 cells at 1 uM by mass spectrometry based pull down assay. Type of assay: cell-based.
The target of assay [14] is Glutamine--fructose-6-phosphate aminotransferase [isomerizing] 1 (Homo sapiens) (UniProt Q06210). Description: Binding affinity to GFPT1 in human NCI-H23 cells at 1 uM by mass spectrometry based pull down assay. Type of assay: cell-based.
Assay [15] deals with RuvB-like 1 (Homo sapiens) (UniProt Q9Y265). Description: Binding affinity to RUVBL1 in human NCI-H23 cells at 1 uM by mass spectrometry based pull down assay. Type of assay: cell-based.
Assay [16] deals with Amidophosphoribosyltransferase (Homo sapiens) (UniProt Q06203). Nature of the assay: Binding affinity to PPAT in human NCI-H23 cells at 1 uM by mass spectrometry based pull down assay. Type of assay: cell-based.
Assay [17] concerns the target COP9 signalosome complex subunit 8 (Homo sapiens) (UniProt Q99627). Nature of the assay: Binding affinity to COPS8 in human NCI-H358 cells at 1 uM by mass spectrometry based pull down assay. Type of assay: cell-based.
Assay [18] concerns the target DnaJ homolog subfamily B member 6 (Homo sapiens) (UniProt O75190). Description: Binding affinity to DNAJB6 in human NCI-H358 cells at 1 uM by mass spectrometry based pull down assay. Type of assay: cell-based.
Assay [19] has as its target Ribosomal protein S6 kinase alpha-1 (Homo sapiens) (UniProt Q15418). Description: Binding affinity to RPS6KA1 in human NCI-H358 cells at 1 uM by mass spectrometry based pull down assay. Type of assay: cell-based.
For assay [20], the target named is Ubiquitin-like modifier-activating enzyme 1 (Homo sapiens) (UniProt P22314). Nature of the assay: Binding affinity to UBA1 in human NCI-H358 cells at 1 uM by mass spectrometry based pull down assay. Type of assay: cell-based.
Assay [21] concerns the target Amidophosphoribosyltransferase (Homo sapiens) (UniProt Q06203). Description: Binding affinity to PPAT in human NCI-H358 cells at 1 uM by mass spectrometry based pull down assay. Type of assay: cell-based.
Assay [22] addresses Mitogen-activated protein kinase 3 (Homo sapiens) (UniProt P27361). Description: Binding affinity to MAPK3 in human NCI-H358 cells at 1 uM by mass spectrometry based pull down assay. Type of assay: cell-based.
The target in assay [23] is Retinaldehyde dehydrogenase 3 (Homo sapiens) (UniProt P47895). Description: Binding affinity to ALDH1A3 in human NCI-H358 cells at 1 uM by mass spectrometry based pull down assay. Type of assay: cell-based. An outline of the steps:
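NCI-H23 or NCI-H358 cells were grown and lysed. Lysates were incubated overnight at 4 °C with 1 μM biotinylated covalent probe or DMSO, then pulled down on streptavidin beads. Proteins were run on polyacrylamide gels and stained with Coomassie. Bands were excised, digested and identified by mass spectrometry.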

Assay [24] addresses Vesicle-fusing ATPase (Homo sapiens) (UniProt P46459). Description: Binding affinity to NSF in human NCI-H358 cells at 1 uM by mass spectrometry based pull down assay. Type of assay: cell-based.
Assay [25] concerns the target Ribosomal protein S6 kinase alpha-4 (Homo sapiens) (UniProt O75676). Description: Binding affinity to RPS6KA4 in human NCI-H358 cells at 1 uM by mass spectrometry based pull down assay. Type of assay: cell-based.
For assay [26], the target named is 5'-AMP-activated protein kinase subunit gamma-1 (Homo sapiens) (UniProt P54619). Nature of the assay: Binding affinity to PRKAG1 in human NCI-H358 cells at 1 uM by mass spectrometry based pull down assay. Type of assay: cell-based.
Assay [27] concerns the target High mobility group protein B2 (Homo sapiens) (UniProt P26583). Nature of the assay: Binding affinity to HMGB2 in human NCI-H358 cells at 1 uM by mass spectrometry based pull down assay. Type of assay: cell-based.
Assay [28] concerns the target Elongation factor 1-gamma (Homo sapiens) (UniProt P26641). Nature of the assay: Binding affinity to EEF1G in human NCI-H358 cells at 1 uM by mass spectrometry based pull down assay. Type of assay: cell-based.
Assay [29] concerns the target Vesicle-trafficking protein SEC22b (Homo sapiens) (UniProt O75396). Description: Binding affinity to SEC22B in human NCI-H358 cells at 1 uM by mass spectrometry based pull down assay. Type of assay: cell-based.
Assay [30] has as its target Tubulin beta-2A chain (Homo sapiens) (UniProt Q13885). Description: Binding affinity to TUBB2A in human NCI-H358 cells at 1 uM by mass spectrometry based pull down assay. Type of assay: cell-based.
Assay [31] addresses Vascular endothelial growth factor receptor 1 (Homo sapiens) (UniProt P17948). Description: Inhibition of human FLT1 (781 to 1239 residues) expressed in bacterial expression system assessed as enzyme activity at 1 uM by KINOMEScan assay relative to control. On the set-up: scale not given: the % may be the effect or the level left. An outline of the steps:
(§1)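 In vitro ATP-site competition binding assay across a panel of 456 kinases, with compound tested at 1 and 10 μM.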

Assay [32] addresses Ribosomal protein S6 kinase alpha-6 (Homo sapiens) (UniProt Q9UK32). Description: Inhibition of human RSK4 (1 to 397 residues) expressed in mammalian expression system assessed as enzyme activity at 1 uM by KINOMEScan assay relative to control. Details: scale not given: the % may be the effect or the level left. The method, boiled down:
as §1

The source made the active and inactive calls. The calls are words filed in the database; no cut-off is given here.

Sequence of Amidophosphoribosyltransferase (Homo sapiens) (Q06203 whole entry): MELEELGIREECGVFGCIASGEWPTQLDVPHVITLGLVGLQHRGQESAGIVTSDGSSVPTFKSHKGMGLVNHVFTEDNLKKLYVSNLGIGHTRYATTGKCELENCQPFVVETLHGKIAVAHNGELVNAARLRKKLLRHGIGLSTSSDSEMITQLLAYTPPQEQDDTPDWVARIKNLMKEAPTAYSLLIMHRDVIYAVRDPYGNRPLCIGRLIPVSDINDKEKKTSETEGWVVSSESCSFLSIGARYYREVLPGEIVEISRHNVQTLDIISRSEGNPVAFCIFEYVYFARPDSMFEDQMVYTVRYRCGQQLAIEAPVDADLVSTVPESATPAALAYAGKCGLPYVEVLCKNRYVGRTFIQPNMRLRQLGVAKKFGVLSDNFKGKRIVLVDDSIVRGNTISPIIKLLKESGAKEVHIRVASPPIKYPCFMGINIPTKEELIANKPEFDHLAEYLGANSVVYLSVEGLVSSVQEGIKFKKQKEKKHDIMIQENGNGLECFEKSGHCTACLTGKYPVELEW
Sequence of Vesicle-fusing ATPase (Homo sapiens) (P46459 whole entry): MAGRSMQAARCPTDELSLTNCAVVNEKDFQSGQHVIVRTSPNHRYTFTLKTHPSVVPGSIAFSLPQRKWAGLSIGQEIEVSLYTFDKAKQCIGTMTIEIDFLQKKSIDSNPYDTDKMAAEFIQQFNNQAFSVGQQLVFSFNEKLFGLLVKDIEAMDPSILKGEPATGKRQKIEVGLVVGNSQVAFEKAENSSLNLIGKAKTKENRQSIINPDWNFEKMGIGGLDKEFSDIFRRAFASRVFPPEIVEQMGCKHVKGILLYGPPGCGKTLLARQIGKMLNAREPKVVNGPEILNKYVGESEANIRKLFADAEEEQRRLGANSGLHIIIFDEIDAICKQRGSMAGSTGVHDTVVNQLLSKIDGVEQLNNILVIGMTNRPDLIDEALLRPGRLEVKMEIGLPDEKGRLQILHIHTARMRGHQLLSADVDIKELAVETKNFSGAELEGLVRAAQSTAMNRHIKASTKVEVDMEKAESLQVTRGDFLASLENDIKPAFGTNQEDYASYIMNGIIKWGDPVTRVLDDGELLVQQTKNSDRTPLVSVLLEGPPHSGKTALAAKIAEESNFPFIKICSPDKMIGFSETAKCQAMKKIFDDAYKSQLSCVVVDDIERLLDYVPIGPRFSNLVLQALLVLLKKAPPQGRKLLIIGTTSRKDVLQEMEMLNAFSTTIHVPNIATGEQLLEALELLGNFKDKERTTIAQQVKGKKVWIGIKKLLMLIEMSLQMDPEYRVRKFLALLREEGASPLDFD
Sequence of Vascular endothelial growth factor receptor 1 (Homo sapiens) (P17948 whole entry, the tested form may be a part): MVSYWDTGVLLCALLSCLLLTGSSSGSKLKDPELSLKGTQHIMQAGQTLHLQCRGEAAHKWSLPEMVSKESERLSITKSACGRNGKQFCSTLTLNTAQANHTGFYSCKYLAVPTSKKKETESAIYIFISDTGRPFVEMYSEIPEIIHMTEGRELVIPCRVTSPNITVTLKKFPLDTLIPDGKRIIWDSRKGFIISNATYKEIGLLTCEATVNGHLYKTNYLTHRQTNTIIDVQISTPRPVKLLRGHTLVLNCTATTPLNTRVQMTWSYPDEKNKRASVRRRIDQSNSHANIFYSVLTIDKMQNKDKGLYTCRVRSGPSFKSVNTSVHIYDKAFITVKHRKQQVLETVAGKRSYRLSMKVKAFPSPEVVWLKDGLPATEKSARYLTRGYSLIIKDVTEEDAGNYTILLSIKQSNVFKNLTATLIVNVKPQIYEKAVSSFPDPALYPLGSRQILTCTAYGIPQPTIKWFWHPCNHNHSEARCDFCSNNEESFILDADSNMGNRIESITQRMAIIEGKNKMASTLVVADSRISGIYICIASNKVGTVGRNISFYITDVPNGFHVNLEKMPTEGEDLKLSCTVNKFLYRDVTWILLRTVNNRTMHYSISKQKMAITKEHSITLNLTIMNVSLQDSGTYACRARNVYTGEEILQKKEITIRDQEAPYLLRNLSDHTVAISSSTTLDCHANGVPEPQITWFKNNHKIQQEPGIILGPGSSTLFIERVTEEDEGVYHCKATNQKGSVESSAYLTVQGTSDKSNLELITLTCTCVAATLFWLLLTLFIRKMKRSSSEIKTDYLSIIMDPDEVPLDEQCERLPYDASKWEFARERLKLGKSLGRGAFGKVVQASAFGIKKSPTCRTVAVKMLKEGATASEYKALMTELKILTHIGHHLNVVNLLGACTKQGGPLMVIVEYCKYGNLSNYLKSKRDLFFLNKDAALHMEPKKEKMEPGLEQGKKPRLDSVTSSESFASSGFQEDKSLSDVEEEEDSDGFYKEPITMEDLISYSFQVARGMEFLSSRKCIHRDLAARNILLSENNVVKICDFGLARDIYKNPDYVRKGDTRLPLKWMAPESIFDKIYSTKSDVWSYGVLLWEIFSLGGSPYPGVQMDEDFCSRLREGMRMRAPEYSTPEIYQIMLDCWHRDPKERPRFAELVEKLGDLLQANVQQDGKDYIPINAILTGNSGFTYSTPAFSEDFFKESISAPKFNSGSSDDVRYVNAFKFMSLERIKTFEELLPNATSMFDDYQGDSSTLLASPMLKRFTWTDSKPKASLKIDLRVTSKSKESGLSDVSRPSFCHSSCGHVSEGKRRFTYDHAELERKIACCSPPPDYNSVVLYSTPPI
Sequence of Ribosomal protein S6 kinase alpha-1 (Homo sapiens) (Q15418 whole entry): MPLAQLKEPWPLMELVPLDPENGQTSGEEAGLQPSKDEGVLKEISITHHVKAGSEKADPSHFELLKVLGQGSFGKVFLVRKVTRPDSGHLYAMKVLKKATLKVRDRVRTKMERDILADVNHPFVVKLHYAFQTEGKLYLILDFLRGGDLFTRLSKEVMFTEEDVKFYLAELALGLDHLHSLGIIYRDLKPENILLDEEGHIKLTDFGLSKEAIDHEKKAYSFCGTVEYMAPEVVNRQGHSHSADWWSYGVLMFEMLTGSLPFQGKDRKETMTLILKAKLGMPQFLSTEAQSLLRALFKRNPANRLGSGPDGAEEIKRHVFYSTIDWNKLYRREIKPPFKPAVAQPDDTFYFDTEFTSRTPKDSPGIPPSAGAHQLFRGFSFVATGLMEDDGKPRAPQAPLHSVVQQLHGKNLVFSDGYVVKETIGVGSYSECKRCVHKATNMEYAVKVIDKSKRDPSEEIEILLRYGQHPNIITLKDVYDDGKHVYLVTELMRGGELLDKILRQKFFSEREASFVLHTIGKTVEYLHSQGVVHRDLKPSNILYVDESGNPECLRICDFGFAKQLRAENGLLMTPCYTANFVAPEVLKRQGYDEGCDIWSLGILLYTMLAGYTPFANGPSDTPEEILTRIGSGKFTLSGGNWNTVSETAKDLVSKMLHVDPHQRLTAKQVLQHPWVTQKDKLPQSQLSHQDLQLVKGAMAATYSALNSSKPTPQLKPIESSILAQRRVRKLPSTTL
Sequence of Ribosomal protein S6 kinase alpha-4 (Homo sapiens) (O75676 whole entry, looked up): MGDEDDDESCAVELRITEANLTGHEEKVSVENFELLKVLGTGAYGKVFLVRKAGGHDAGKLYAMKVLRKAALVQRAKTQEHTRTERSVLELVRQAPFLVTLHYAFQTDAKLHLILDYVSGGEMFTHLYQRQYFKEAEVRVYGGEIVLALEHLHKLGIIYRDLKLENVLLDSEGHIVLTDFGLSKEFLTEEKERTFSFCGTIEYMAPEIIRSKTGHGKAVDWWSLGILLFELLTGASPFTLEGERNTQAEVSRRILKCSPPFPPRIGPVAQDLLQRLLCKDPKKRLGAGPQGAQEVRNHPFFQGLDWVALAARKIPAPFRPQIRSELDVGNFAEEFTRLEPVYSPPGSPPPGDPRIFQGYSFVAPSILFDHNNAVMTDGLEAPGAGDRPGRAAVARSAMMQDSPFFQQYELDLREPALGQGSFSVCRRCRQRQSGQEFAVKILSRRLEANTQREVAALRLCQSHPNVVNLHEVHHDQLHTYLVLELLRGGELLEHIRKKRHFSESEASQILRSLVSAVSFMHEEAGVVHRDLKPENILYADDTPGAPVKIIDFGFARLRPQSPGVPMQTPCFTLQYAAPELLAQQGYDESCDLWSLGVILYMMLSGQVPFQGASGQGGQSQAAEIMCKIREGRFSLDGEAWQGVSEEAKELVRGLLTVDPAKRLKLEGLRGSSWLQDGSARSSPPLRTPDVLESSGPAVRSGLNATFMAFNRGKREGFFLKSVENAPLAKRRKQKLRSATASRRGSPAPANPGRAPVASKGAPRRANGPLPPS
Sequence of Vesicle-trafficking protein SEC22b (Homo sapiens) (O75396 whole entry): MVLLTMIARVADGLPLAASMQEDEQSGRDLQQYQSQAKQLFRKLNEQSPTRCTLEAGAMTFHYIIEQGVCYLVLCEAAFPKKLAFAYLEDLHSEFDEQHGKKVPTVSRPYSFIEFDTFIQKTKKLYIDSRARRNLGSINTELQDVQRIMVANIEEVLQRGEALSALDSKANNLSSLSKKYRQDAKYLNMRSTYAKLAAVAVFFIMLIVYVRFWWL
Sequence of Thymidylate kinase (Homo sapiens) (P23919 whole entry): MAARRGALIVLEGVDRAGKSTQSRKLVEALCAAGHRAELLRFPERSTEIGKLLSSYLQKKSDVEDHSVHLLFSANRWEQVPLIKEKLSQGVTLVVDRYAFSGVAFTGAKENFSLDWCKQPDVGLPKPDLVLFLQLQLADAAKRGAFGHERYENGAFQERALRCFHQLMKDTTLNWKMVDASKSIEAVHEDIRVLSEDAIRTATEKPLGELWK
Sequence of 14-3-3 protein gamma (Homo sapiens) (P61981 whole entry): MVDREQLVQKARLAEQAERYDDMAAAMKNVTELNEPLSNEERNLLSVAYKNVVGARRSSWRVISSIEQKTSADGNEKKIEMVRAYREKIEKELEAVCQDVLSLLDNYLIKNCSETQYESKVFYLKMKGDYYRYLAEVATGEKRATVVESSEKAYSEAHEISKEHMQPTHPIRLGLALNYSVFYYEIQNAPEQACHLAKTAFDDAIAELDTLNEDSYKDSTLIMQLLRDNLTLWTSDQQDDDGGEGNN
Sequence of COP9 signalosome complex subunit 8 (Homo sapiens) (Q99627 whole entry, one chain of several): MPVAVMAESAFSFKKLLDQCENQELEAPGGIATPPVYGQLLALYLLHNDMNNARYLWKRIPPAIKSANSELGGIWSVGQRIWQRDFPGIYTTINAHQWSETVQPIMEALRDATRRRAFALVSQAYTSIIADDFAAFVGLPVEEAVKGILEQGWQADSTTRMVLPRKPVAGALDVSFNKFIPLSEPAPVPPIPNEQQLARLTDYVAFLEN

Regarding `C=CC(=O)Nc1ccccc1Nc1nc(Nc2ccc(N3CCN(CCOCCOCCOCCNC(=O)CCCC[C@@H]4SC[C@@H]5NC(=O)N[C@@H]54)CC3)cc2)ncc1Cl`, the result in assay [1], in assay [2], in [3], in [4], in [5] and in assay [6] was Active. For the same compound, the result in assay [7], in assay [8], in [9], in [10], in assay [11] and in assay [12] was Active. Further, the result in assay [13], in assay [14], in assay [15], in assay [16], in assay [17] and in assay [18] was Active. In addition, the outcome in assay [19], in assay [20], in assay [21], in assay [22], in assay [23] and in assay [24] was Active. The result in assay [25], in assay [26], in assay [27], in assay [28], in [29] and in [30] was Active.

Regarding `COc1cc(O)c2c(c1)/C=C/C[C@H](O)[C@H](O)C(=O)/C=C\C[C@H](C)OC2=O`, the results for the Activity in assay [31] and in assay [32] were 16% and 34%, respectively.

For the origin of these results see ChEMBL document CHEMBL4118021, “Studies of TAK1-centered polypharmacology with novel covalent TAK1 inhibitors” (Bioorg Med Chem, 2017).
